Hits are enriched below; roughly 4.2% of the tested compounds scored in any of these assays.
SKKanGAS inh: SKKanGAS growth inhibition | S. pyogenes SKKanGAS, kanamycin growth, BacTiter-Glo, 6 h | inhibition, % at 7.5 µM | 300,000 tested, 1.3% active;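 active means mean replicate score, as percent of positive control median, at least 50; inconclusive means mean below 50 but one replicate at or above 50; inactive means mean and every replicate below 50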;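 further: strain carries kanamycin resistance gene driven by streptokinase promoter and grows in 40 µg/ml kanamycin; loss of luminescence reflects streptokinase promoter inhibition or plain growth inhibition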
WT yeast gro inh: growth inhibition of WT yeast, mitochondrial fusion screen; mitochondrial fusion phenotypic screen, WT strain; inhibition, % at 10 µM; 190,000 tested, 2.1% active; in the data active means inhibition above about 58%; tested in S. cerevisiae
Rad51 HR inh: Rad51 (human) homologous recombination inhibition; Q06609; hRad51 DNA strand exchange, fluorescence dequenching; inhibition, % at 10 µM; 200,000 tested, 0.085% active; AID 1385;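 active means inhibition above 40% at the single screening dose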
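System: human Rad51 nucleoprotein filaments preassembled on unlabelled ssDNA. Reagent: labelled 47-mer dsDNA for strand exchange. Schedule: 30-min compound preincubation and 15-min exchange, both room temperature. Measured by: FRET fluorescence dequenching, excitation 485 nm, emission 520 nm. Read-out: Fluorescence-based percent inhibition, control- and blank-normalised. Benchmarks: plate controls and plate blanks.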
Insulin prom up: MIN6 insulin promoter up-regulation | z-score at 5 µM | 190,000 tested, 0.3% active | MIN6 insulin promoter-GFP reporter, high-content imaging; stronger effect = higher value;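 active means z-score above 3 at 5 µM with at least 500 cells counted in the well; inconclusive means wells under 500 cells, flagged as cytotoxic or low count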
KCC2 mod: modulators of human KCC2 chloride dependent transport | B-score of Tl+ flux slope (higher = more flux/activation; lower = inhibition) at 10 µM | Q9H2X9 | 190,000 tested, 2.2% active | KCC2 cells, thallium flux FluoZin-2 fluorescence | AID 1456;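 active means thallium flux slope and its plate-corrected score both differing from the plate sample mean at a set confidence after two filtering rounds, in either direction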;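 further: slope of fluorescence scaled to starting intensity during 10 to 20 s after thallium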
Autophagy mod: alters autophagy in cells. 190,000 tested, 0.98% active. MEF GFP-LC3 puncta imaging; test concentration mostly 10 µM. calls only at 10 µM (by protocol);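 active means percentage of spot-positive cells more than 3 SD above its plate mean, without a fluorescence outlier flag or 80% toxicity; inconclusive means no clear call, values can overlap the other calls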
KCC2 sec1: KCC2 (human) modulation, secondary assay; AID 1713; shares compounds with KCC2 mod; normalised thallium flux (F/F0 slope) at 10 µM; 3,700 tested, 15% active; HEK293-KCC2, thallium flux, FluoZin2 fluorescence; stronger effect = higher value;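 active means thallium flux slope above the same plate's solvent-only control mean plus 3 SD; inconclusive means the two replicate wells disagree; inactive means no significant difference from solvent-only control wells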
KCC2 bumet counter: thallium flux despite bumetanide block in KCC2 cells, secondary assay 3 | shares compounds with KCC2 mod | HEK293-KCC2 + bumetanide/ouabain, thallium flux FluoZin2; stronger effect = higher value | normalized thallium flux at 10 µM | 3,700 tested, 49% active | AID 1714;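 active means thallium entry rate above the same plate's blocked-transporter control wells by more than 3 SD; inconclusive means the two repeat wells disagree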;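 further: raw slope of fluorescence over initial fluorescence between 10 and 20 s after thallium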
KCC2 sec2: confirmation of human KCC2 transport modulators | HEK293-KCC2, thallium flux FluoZin2 fluorescence; actives lie on both sides; F/F0 rise rate, 10–20 s post-thallium | shares compounds with KCC2 mod | 3,700 tested, 23% active | normalized thallium flux at 10 µM;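 active means thallium flux slope more than 3 SD above or below the plate's solvent-only control mean, mostly below; inconclusive means the two repeat wells disagreed; inactive means no significant shift from solvent-only controls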
HEK293 Tl flux: parental HEK flux effect, counter-screen | thallium flux rate (normalised fluorescence) at 10 µM | 3,700 tested, 46% active | AID 1716 | shares compounds with KCC2 mod | HEK293 parental cells, thallium flux FluoZin2, ouabain; baseline-ratio fluorescence slope, 10–20 s after thallium;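 active means thallium flux rate significantly above the same plate's solvent-only control wells, beyond their mean plus 3 SD; inconclusive means the two replicate wells gave conflicting results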
KCC2 retest ouab: KCC2 (human) modulation, ouabain retest; shares compounds with KCC2 mod; HEK293-KCC2, thallium flux FluoZin2 fluorescence; bidirectional: low = inhibitor, high = activator; raw Tl+ flux slope (below DMSO = inhibition, above = activation) at 10 µM; 3,700 tested, 48% active; AID 1717;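 active means thallium flux slope beyond 3 SD from same-plate DMSO control mean in most replicates, usually higher, sometimes lower; inconclusive means repeat tests gave conflicting results; inactive means no significant difference from controls in most replicates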;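 further: slope of initial-normalized fluorescence between seconds 10 and 20 after thallium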
HEK counter2: acts in parental HEK cells, second KCC2 counter-screen; shares compounds with KCC2 mod; HEK293 parental, thallium flux FluoZin-2 fluorescence slope; thallium flux slope at 10 µM; 3,700 tested, 33% active;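 active means thallium flux slope above the same plate's solvent-control mean plus 3 SD in both duplicate wells; inconclusive means duplicate wells that disagreed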;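 further: run without ouabain in cells lacking the KCC2 cotransporter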
Numbers stand for hits; n = inactive; u = inconclusive; x = no result given.

SMILES | SKKanGAS inh | WT yeast gro inh | Rad51 HR inh | Insulin prom up | KCC2 mod | Autophagy mod | KCC2 sec1 | KCC2 bumet counter | KCC2 sec2 | HEK293 Tl flux | KCC2 retest ouab | HEK counter2
CN(C)CCNC(=O)c1ccc(Cl)s1 | n | n | n | n | 7.3 | n | n | n | n | n | n | u
COCCN1C(=O)/C(=C/c2cc3c(cc2Br)OCO3)NC1=S | n | n | n | x | 21 | n | n | 0.047 | 0.041 | 0.035 | 0.041 | 0.033
O=C(Nc1nnc(-c2ccccc2Cl)o1)c1ccco1 | n | n | n | x | n | n | x | x | x | x | x | x
Cc1cccnc1NC1(C(F)(F)F)N=C2SCCN2C1=O (centres undefined) | n | n | n | n | n | n | x | x | x | x | x | x
Cc1[nH]n(C2=NCCS2)c(=O)c1N=Nc1cccc(C(F)(F)F)c1 | 83 | 84 | n | n | 21 | n | n | 0.075 | 0.049 | 0.034 | 0.055 | 0.035
c1ccc(-c2nc3ccccc3[nH]2)cc1 | n | x | x | x | x | x | x | x | x | x | x | x
CCn1c(CCNC(=O)c2cccs2)nnc1SCC(=O)Nc1nc(-c2ccccc2)cs1 | n | n | n | x | -3.2 | n | n | n | u | n | 0.014 | n
N[C@@H](Cc1cc(I)c(Oc2cc(I)c(O)c(I)c2)c(I)c1)C(=O)O | n | x | n | x | x | x | x | x | x | x | x | x
O/N=C(\c1ccccc1)c1nccc2ccccc12 | n | x | x | x | x | x | x | x | x | x | x | x
CSC(=NCc1ccc(F)cc1)NS(=O)(=O)c1cccs1 | n | n | n | n | -3.8 | n | n | u | 0.025 | n | 0.015 | n
Cc1ccc(S(=O)(=O)NCc2ccc(C(=O)N3CCN(Cc4ccccc4)CC3)cc2)cc1 | n | n | n | n | -2.6 | n | n | u | 0.027 | n | u | n
CCOc1ccc(Nc2n[nH]c(=S)s2)cc1 | n | n | n | n | -5.3 | n | u | n | 0.02 | n | u | n
Cc1nn(Cc2ccccc2)c(C)c1NC(=O)c1noc2c1CCc1ccccc1-2 | n | n | n | n | -4.7 | n | n | u | n | n | u | n
COc1ccc(S(=O)(=O)Nc2c(C)cccc2C)cc1-n1cnnn1 | n | x | x | x | x | x | x | x | x | x | x | x
COc1ccccc1N=c1oc2cc(O)ccc2cc1C(=O)NCC1CCCO1 (centres undefined) | n | n | n | n | n | n | x | x | x | x | x | x
CC(C)n1c(NCc2nc3ccccc3n2C)nc2ccccc21 | n | n | n | x | x | n | n | n | n | n | n | u
CCc1ccc(NC(=O)CSc2ccc(-c3ccco3)nn2)cc1 | n | n | n | n | n | n | x | x | x | x | x | x
CC1OC2(OC1C)C(=O)Nc1ccccc12 (centres undefined) | n | n | n | n | x | n | x | x | x | x | x | x
Cc1cccc(-c2n[nH]c(=S)n2/N=C/c2ccc(C)s2)c1 | n | n | n | n | 13 | n | n | 0.031 | n | 0.016 | n | 0.012
Cn1nc(C(=O)Nc2nc3ccc(S(C)(=O)=O)cc3s2)ccc1=O | n | n | x | n | 4.7 | n | n | 0.021 | n | 0.013 | n | u

High-throughput results deposited in PubChem BioAssay by several laboratories.
